Here are results for 12 compounds from PubChem BioAssay AID623922 (The Scripps Research Institute Molecular Screening Center, 2012).

The target in the assay is RecBCD enzyme subunit RecC (Escherichia coli (strain K12)) + RecBCD enzyme subunit RecB (Escherichia coli (strain K12)) (UniProt P07648+P08394). In words: purified RecBCD nuclease inhibitors, late-stage follow-up, counter-screen for AddAB inhibitor project, biochemical, radioactivity readout, 50 µM single dose (AID 623922). As to conditions: [3H] dsDNA nuclease, TCA-soluble radioactivity, at 50 µM, active compounds read low. The procedure, abridged:
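Test system: purified Escherichia coli RecBCD helicase-nuclease enzyme; benchmarks: DMSO control and no-enzyme background; schedule: mixing on ice, 20 min reaction at 37 °C; signal: radioactivity counts of acid-soluble DNA digestion products; probe or stimulus: [3H] T7 dsDNA, 6 µM nucleotides; medium: pH 8.5, 10 mM MgCl2, 25 µM ATP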
(In general: A counterscreen serves to expose hits that act by an unwanted route or on another target.)

Activity calls are given as the source filed them.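 How the source made its calls: active means residual nuclease activity at or below 52% of the solvent-only control; inactive means the rest.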

RecBCD enzyme subunit RecC (Escherichia coli (strain K12)) + RecBCD enzyme subunit RecB (Escherichia coli (strain K12)), sequence (P07648 whole entry, looked up): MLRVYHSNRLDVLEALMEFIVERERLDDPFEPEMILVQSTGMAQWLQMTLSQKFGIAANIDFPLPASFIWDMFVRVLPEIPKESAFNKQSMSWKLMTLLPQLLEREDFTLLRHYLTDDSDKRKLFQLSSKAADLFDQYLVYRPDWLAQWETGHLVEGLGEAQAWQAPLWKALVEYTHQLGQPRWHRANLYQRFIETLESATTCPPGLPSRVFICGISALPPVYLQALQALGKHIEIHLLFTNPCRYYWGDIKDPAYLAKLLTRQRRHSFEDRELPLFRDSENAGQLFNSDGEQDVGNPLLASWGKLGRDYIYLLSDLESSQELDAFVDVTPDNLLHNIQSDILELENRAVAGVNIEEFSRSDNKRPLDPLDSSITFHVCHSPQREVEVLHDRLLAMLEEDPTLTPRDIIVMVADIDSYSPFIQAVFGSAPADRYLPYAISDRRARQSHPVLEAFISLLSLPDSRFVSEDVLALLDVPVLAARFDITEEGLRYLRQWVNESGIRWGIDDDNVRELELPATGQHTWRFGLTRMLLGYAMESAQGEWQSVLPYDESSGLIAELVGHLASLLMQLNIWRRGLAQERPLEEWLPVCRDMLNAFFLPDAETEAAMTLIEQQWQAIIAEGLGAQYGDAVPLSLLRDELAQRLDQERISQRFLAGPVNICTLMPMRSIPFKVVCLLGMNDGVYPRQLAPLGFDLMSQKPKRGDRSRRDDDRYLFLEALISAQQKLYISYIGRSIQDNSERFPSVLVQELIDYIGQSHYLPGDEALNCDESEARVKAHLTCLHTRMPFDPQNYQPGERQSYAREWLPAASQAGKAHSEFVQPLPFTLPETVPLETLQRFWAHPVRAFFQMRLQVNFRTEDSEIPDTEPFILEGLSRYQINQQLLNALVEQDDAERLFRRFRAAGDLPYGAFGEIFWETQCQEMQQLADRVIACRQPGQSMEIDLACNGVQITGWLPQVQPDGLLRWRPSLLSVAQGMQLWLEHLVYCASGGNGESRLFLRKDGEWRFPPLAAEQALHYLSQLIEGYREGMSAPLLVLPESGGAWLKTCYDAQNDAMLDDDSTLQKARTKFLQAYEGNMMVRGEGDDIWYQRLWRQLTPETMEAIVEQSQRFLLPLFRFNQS
RecBCD enzyme subunit RecC (Escherichia coli (strain K12)) + RecBCD enzyme subunit RecB (Escherichia coli (strain K12)), sequence (P08394 whole entry, looked up): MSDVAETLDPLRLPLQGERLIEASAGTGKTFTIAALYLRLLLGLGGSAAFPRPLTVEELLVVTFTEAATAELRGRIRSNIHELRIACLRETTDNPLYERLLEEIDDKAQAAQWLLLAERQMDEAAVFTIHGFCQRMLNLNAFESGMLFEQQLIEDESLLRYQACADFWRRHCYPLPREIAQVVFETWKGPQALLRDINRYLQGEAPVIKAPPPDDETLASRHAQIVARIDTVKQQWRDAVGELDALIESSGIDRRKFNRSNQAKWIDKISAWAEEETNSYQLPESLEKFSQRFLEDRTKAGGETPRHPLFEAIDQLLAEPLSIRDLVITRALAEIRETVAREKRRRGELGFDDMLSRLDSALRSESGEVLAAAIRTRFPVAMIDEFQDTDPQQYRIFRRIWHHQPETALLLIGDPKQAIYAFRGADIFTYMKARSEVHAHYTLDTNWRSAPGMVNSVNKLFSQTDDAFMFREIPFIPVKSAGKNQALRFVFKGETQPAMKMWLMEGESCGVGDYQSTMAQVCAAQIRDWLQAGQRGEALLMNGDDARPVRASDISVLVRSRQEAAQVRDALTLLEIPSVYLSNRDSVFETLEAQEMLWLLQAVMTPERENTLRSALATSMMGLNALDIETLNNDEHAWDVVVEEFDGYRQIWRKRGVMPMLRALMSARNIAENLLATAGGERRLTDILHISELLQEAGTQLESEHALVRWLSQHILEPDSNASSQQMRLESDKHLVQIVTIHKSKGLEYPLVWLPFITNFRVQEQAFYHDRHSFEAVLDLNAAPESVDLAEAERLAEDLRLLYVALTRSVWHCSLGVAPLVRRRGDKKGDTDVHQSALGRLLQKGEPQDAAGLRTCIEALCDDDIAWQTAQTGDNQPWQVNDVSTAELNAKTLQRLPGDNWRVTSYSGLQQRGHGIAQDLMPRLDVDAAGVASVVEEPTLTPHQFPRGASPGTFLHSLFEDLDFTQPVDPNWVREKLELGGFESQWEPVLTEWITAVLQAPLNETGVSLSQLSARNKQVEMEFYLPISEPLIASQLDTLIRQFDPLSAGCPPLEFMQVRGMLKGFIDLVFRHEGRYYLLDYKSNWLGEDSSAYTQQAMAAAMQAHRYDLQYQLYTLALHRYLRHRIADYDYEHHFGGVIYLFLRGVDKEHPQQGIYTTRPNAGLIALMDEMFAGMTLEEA

`CCn1cc(C(=O)O)c(=O)c2cnc(N3CCN(C(=S)NC(=O)c4cccc(C)c4)CC3)nc21`: the residual nuclease activity was 47%.

For the compound `CCn1cc(C(=O)O)c(=O)c2cnc(N3CCNCC3)nc21`, the residual nuclease activity is 93% (inactive).

In the case of `CCn1cc(C(=O)O)c(=O)c2cnc(N3CCN(C(=S)Nc4ccc5c(c4)OCO5)CC3)nc21`, the residual nuclease activity is 46%.

For the compound `CCn1cc(C(=O)O)c(=O)c2cnc(N3CCN(C(=S)Nc4ccccc4C(F)(F)F)CC3)nc21`, the residual nuclease activity is 43%.

Regarding `CCn1cc(C(=O)O)c(=O)c2cnc(N3CCN(C(=S)Nc4ccc(Cl)cc4)CC3)nc21`, the residual nuclease activity was 50%.

As to `CCn1cc(C(=O)O)c(=O)c2cnc(N3CCN(C(=S)Nc4ccccc4)CC3)nc21`, the residual nuclease activity is 68% (inactive).

Take `CCn1cc(C(=O)O)c(=O)c2cnc(N3CCN(C(=S)NC(C)c4ccccc4)CC3)nc21` (configuration not stated): the residual nuclease activity is 27%.

`CCn1cc(C(=O)O)c(=O)c2cnc(N3CCN(C(=O)Nc4ccccc4)CC3)nc21`: the residual nuclease activity is 91% (inactive).

Consider `CCn1cc(C(=O)O)c(=O)c2cnc(N3CCN(C(=S)Nc4ccc(F)cc4)CC3)nc21`, for which the residual nuclease activity was 51%.

Consider `CCn1cc(C(=O)O)c(=O)c2cnc(N3CCN(C(=S)NC4CC5CCC4C5)CC3)nc21` (configuration not stated), for which the residual nuclease activity is 75% (inactive).

As to `CCn1cc(C(=O)O)c(=O)c2cnc(N3CCN(C(=S)NCc4ccccc4)CC3)nc21`, the residual nuclease activity is 45%.

With `CCn1cc(C(=O)O)c(=O)c2cnc(N3CCN(C(=S)Nc4cccc(C(F)(F)F)c4)CC3)nc21`, the residual nuclease activity was 8%.
